Screens deposited in PubChem by several laboratories.
Compounds with a hit are over-represented: about 4.3% of the library has one in this group of screens.
RBBP9 inh: human RBBP9 inhibitors, primary screen, biochemical, fluorescence polarization, FP-Rh probe, HTS; Serine hydrolase RBBP9 (Homo sapiens), O75884; recombinant RBBP9; inhibition, % at 7.94 µM; 0.2% of 220,000 active; AID 1515, 2009;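 active means inhibition above the campaign mean of all tested compounds plus 3 SD, cut at about 14% in these data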
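System: RBBP9 protein | Quantity: 2.5 µM RBBP9 dispensing solution, before mixing | Reagent: FP-Rh probe, 375 nM dispensing solution | Timing: Enzyme-compound preincubation 30 min, then probe labeling 45 min, 25 °C | Measured by: Fluorescence polarization | Read-out: % inhibition | Replication: One well per compound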
PREPL inhibitor: PREPL enzyme inhibitors, primary screen, biochemical, fluorescence polarization | Prolyl endopeptidase-like (Homo sapiens), Q4J6C6 | recombinant PREPL, fluorescence polarization activity-based probe | inhibition, % at 5.96 µM | 0.68% of 320,000 active | AID 2751, 2010; in the data active means inhibition above about 43%
SUMO HTRF inh: inhibitors of in vitro SUMOylation cascade, primary screen, biochemical, HTRF, uHTS. SUMO-conjugating enzyme UBC9 (Homo sapiens), P63279. HTRF SUMOylation assay, SAE1/SAE2 + UBC9. inhibition, % at 35 µM. 0.36% of 290,000 active; in the data active means inhibition above about 50%, passing the limit was not always enough; inconclusive means no clear call, values can overlap the other calls
Target sequence (P63279 whole entry, looked up): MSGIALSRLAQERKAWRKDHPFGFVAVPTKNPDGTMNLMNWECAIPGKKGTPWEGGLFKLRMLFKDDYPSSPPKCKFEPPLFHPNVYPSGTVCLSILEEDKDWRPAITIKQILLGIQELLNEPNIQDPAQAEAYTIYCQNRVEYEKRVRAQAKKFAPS
ALR inh: inhibitors of human ALR sulfhydryl oxidase, primary screen, biochemical, H2O2 detection, HRP-luminol luminescence, single point; purified ALR, DTT oxidation; inhibition, % (concentration not given with the values); 3.8% of 290,000 active;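 active means mean replicate inhibition above about 79%, with every replicate also reaching it, limit read from the data; inconclusive means only one of the two criteria met; inactive means mean below limit and not every replicate reaching it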
Target sequence (P55789 whole entry, looked up): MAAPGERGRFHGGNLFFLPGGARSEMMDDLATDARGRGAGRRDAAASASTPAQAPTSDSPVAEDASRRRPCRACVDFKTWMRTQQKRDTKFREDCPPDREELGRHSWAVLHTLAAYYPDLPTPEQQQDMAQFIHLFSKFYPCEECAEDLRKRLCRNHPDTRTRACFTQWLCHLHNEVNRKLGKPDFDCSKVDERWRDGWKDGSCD
UBC13 inh: UBC13 polyubiquitin chain formation inhibitors, primary screen, biochemical, TR-FRET, uHTS. Ubiquitin-conjugating enzyme E2 N (Homo sapiens), P61088. inhibition, % at 20 µM. 0.47% of 330,000 active; in the data active means inhibition above about 45%, passing the limit was not always enough; inconclusive means no clear call, values can overlap the other calls
Target sequence (P61088 whole entry, looked up): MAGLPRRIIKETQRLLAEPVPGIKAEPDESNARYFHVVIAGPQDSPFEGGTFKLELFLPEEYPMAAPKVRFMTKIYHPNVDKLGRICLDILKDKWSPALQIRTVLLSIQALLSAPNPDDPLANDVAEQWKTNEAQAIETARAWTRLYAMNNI
Rin1 Abl inh: inhibitors of Rin1-Abl protein binding, primary screen, biochemical, TR-FRET | inhibition, % at 7.35 µM | 0.4% of 360,000 active; in the data active means inhibition above about 5%, passing the limit was not always enough
Numbers stand for hits; – = inactive; ? = inconclusive; · = no result given.

SMILES	RBBP9 inh	PREPL inhibitor	SUMO HTRF inh	ALR inh	UBC13 inh	Rin1 Abl inh
CCOC(=O)c1ccc2c(c1)C1C=CCC1C(C(=O)O)N2 (centres undefined)	–	–	60	–	–	·
CCC(=O)N1CCCN(S(=O)(=O)c2ccc(C)cc2)C1c1ccc(OC)cc1 (centres undefined)	·	–	–	–	–	–
C=CCn1c(SCC(=O)NCCCC)nc2scc(-c3ccco3)c2c1=O	–	–	–	–	–	–
O=c1cc(-c2cccc([N+](=O)[O-])c2)[nH][nH]1	–	–	–	82	–	–
Nc1cccc2nc3ccccc3cc12	–	–	–	·	–	–
Cc1cccc(-c2nc3sc(C)cc3c(=O)o2)c1	–	–	–	97.3	–	–
Cc1nnc(SCc2cnc(-c3ccc(C(C)C)cc3)s2)n1C	–	–	–	98	–	–
O=C(CSCC(=O)OCC(=O)N1CCN(C(=O)c2ccco2)CC1)Nc1ccc(Cl)cc1	·	·	·	·	·	–
Cc1cc(C)nc(SCc2nc3ncccn3c2Br)n1	–	–	–	–	–	–
COc1ccc(-c2nc3ncccn3c2Nc2ccc3c(c2)OCCO3)cc1	–	·	–	·	–	–
Cc1cccc(C)c1NC(=O)NCCCN1CCN(c2ccccc2)CC1	–	–	–	82	–	–
COc1cccc(/C=C2\SC(N3CCCC(C)C3)=NC2=O)c1OC (centres undefined)	·	–	–	97.2	–	–
Cc1ccc2nc(N3CCN(c4ccccc4)CC3)c(C=O)c(=O)n2c1	–	–	–	–	–	–
O=C(CS(=O)c1ccccc1[N+](=O)[O-])Oc1ccc(Br)cc1 (centres undefined)	–	–	–	78	–	–
C=CCn1c(=S)[nH]c2sccc2c1=O	–	–	–	98	?	–
CCNc1ccc(C(=O)O)cc1N	–	–	–	98	–	–
Cc1c(O)ccc(-c2[nH]ncc2-c2nc3ccccc3s2)c1O	–	–	–	89	–	–
COc1ccccc1C(=O)NCCC(=O)N1CCN(C(C)=O)CC1	·	–	·	–	–	–
CCOc1ccc(-c2nc(CSCC(=O)NCC3CCCO3)c(C)o2)cc1 (centres undefined)	·	–	–	99	–	–
Cc1ccc(N/N=C/c2ccc(N3CCOCC3)cc2)cc1C	–	–	–	99	–	–
CN(C)c1ccc(CN(CC2CCCO2)C(=O)c2cccs2)cc1 (centres undefined)	·	–	–	92	–	–
Nc1ccc(C(=O)OCCCc2nc3ccccc3[nH]2)cc1	–	–	–	–	–	–
CSc1ncc(C(=O)Nc2ccc(C(C)=O)cc2)c(C)n1	·	·	–	–	–	–
Cc1cccc(C)c1NC(=O)CCCSc1nnc(-c2ccc(F)cc2)n1-c1ccccc1	–	–	–	96	–	–
CN(C)c1ccc(/C=N/NC(=O)c2ccc3c(c2)OCCO3)cc1	·	–	–	98	–	–
SMILES	RBBP9 inh	PREPL inhibitor	SUMO HTRF inh	ALR inh	UBC13 inh	Rin1 Abl inh
O=C1CCCN1CCC(=O)N1CCCC(Nc2ccc(F)cc2)C1 (centres undefined)	·	–	–	–	–	–
COc1cc(C(=O)N/N=C(\C)Cn2nc([N+](=O)[O-])cc2C)ccc1O	–	–	–	83	–	–
O=c1[nH]c(/C=C/c2ccccc2Cl)c([N+](=O)[O-])c(=O)[nH]1	·	·	–	–	–	–
Cc1ccc(NC2CCCN(C(=O)CCN3CCOCC3)C2)cc1C (centres undefined)	·	–	–	98.6	–	–
O=c1c2c(-c3cccs3)csc2[nH]c(=S)n1-c1ccccc1	–	–	–	90	–	–
O=C1CC(Nc2ccc(N3CCOCC3)cc2)C(=O)N1c1ccccc1F (centres undefined)	–	–	–	99.2	–	–
O=C(O)c1ccc(-n2c(-c3cc(-c4ccco4)[nH]n3)n[nH]c2=S)cc1	–	–	–	96	–	–
CN(C)CCCn1c(=O)n(CCc2ccccc2)c(=O)c2c3c(sc21)CCCCC3	–	–	–	·	–	–
COc1ccc(Nc2ccccc2N)cc1	–	–	–	98.4	–	–
CCn1ccnc1CNC(=O)c1ccc(OC2CCN(C(=O)COC)CC2)cc1	·	–	–	–	–	–
O=C(CCC1CCCCC1)NCCN1C2=NC[C@@H](Cc3ccccc3)N2C[C@H]1Cc1ccc(O)cc1	–	–	–	–	–	–
COc1cc(CC(=O)N(c2ccccc2)c2nc(C)cs2)cc(OC)c1OC	–	–	–	–	–	–
CC(C)(C)NC(=O)C(c1ccc(O)cc1)N(C(=O)Cn1nnc(-c2ccc(F)cc2)n1)c1ccccc1F (centres undefined)	–	–	–	–	–	–
COc1cc(C(=O)N/N=C/c2cccc(Oc3ccccc3)c2)ccc1O	·	·	–	85	–	–
COc1ccc(N=C2NC(=O)/C(=C\c3ccco3)S2)cc1	–	–	62	–	–	–
CN(C)/C=C1\N=C(c2cccs2)OC1=O	–	–	–	93	–	–
COc1ccc(/C=N/NC(=O)c2ccc(C)nc2)cc1O	·	–	–	97	–	–
CCCCC[C@H](O)/C=C/[C@H]1CCC(=O)[C@@H]1CCCCCCC(=O)N1CCCCC1CO (some centres undefined)	·	–	–	–	–	–
CC(C)(C)c1[nH]nc2c1C(c1ccc(OC(=O)c3ccco3)cc1)C(C#N)=C(N)O2 (centres undefined)	–	71	–	–	–	–
NS(=O)(=O)c1ccc(NC(=O)COC(=O)CCCN2C(=O)c3cccc4cccc(c34)C2=O)cc1	·	–	·	–	–	–
COc1cc(/C=N/NC(=O)c2ccc3c(c2)OCO3)ccc1O	·	·	–	99	–	–
Cc1ccc(S(=O)(=O)N2[C@@H](c3ccc(Cl)cc3)C(C(=O)O)=CC[C@H]2c2ccc(Cl)c(Cl)c2)cc1	·	–	·	88	–	–
CC(C)(CNC(=O)c1cccc(F)c1)CNC(=O)c1cccc(F)c1	·	–	·	–	–	–
CCc1ccc(/C=C2\SC(=S)N(CCCC(=O)N3CCCC3)C2=O)cc1	·	·	·	·	·	–
COc1cccc(/C=C/c2[nH]c(=O)[nH]c(=O)c2[N+](=O)[O-])c1O	·	–	–	98	–	–
SMILES	RBBP9 inh	PREPL inhibitor	SUMO HTRF inh	ALR inh	UBC13 inh	Rin1 Abl inh
O=C(Cn1ccc(NC(=O)OCc2ccccc2)nc1=O)NCc1ccc2[nH]ccc2c1	·	–	·	–	–	–
O=C(CC1N=C(Cc2ccccc2)NNC1=O)N/N=C/c1ccc([N+](=O)[O-])cc1 (centres undefined)	–	–	–	–	–	–
COc1ccc(NC(=O)CN2C(=O)CSC(C)C2=O)cc1 (centres undefined)	–	–	–	–	–	–
CCCN(C(=O)CSc1nnc(-c2ccc3c(c2)OCO3)o1)C1CCS(=O)(=O)C1 (centres undefined)	·	·	·	·	·	–
N#Cc1sc2nc(-c3ccccc3)cc(-c3ccco3)c2c1N	–	–	–	–	–	–
O=C(CSCc1ccccc1)N1CCN(C(=O)c2ccco2)CC1	–	–	–	–	–	–
COc1ccc(C(N)CCc2ccco2)cc1 (centres undefined)	–	–	–	99	–	–
O=C(CC(Nc1cccc(Cl)c1Cl)C(=O)O)c1ccccc1 (centres undefined)	–	–	–	–	–	–
